According to ChEMBL document CHEMBL1166015, “Design, synthesis, and docking of highly hypolipidemic agents: Schizosaccharomyces pombe as a new model for evaluating alpha-asarone-based HMG-CoA reductase inhibitors” (Bioorg Med Chem, 2010):

Columns and labels:
Mus musculus [1] = assay: Hypolipidemic activity in ICR mouse assessed as decrease in Tyloxapol-induced HDL-cholesterol level at 100 mg/kg, ip administered 1 hr before Tyloxapol challenge and 22, 48 hrs after Tyloxapol challenge measured after 22 hrs relative to control; format: functional; design: scale not given: the % may be the effect or the level left; conditions: route intraperitoneal
Summary of the method: (§1)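 Male ICR mice (24–27 g), groups of six. Hyperlipidemia induced by ip Tyloxapol (Triton WR 1339) 400 mg/kg in water. Drug given at 5 mL/kg 1 h before and 22 and 48 h after injection; vehicle controls. Blood drawn 22 h post-injection by periorbital bleeding. Serum total cholesterol, HDL-C and triglycerides measured on an automatic analyzer; LDL-C by the Friedewald equation. Values are % of the Tyloxapol group, mean ± SE.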

Mus musculus [2] = assay: Hypolipidemic activity in high cholesterol diet fed ICR mouse assessed as reduction of HDL cholesterol level at 100 mg/kg/day, po after 12 hrs of last cholesterol challenge relative to control; design: scale not given: the % may be the effect or the level left
Mus musculus [3] = assay: Hypolipidemic activity in ICR mouse assessed as decrease in Tyloxapol-induced triglyceride level at 50 mg/kg, ip administered 1 hr before Tyloxapol challenge and 22, 48 hrs after Tyloxapol challenge measured after 22 hrs relative to control; format: functional; design: scale not given: the % may be the effect or the level left; conditions: route intraperitoneal; summary of the method: as §1
Mus musculus [4] = assay: Hypolipidemic activity in ICR mouse assessed as decrease in Tyloxapol-induced total cholesterol level at 100 mg/kg, ip administered 1 hr before Tyloxapol challenge and 22, 48 hrs after Tyloxapol challenge measured after 22 hrs relative to control; format: functional; design: scale not given: the % may be the effect or the level left; conditions: route oral, in the assay text read “po administered” for “ip administered”; summary of the method: as §1
Mus musculus [5] = assay: Hypolipidemic activity in ICR mouse assessed as decrease in Tyloxapol-induced LDL-cholesterol level at 100 mg/kg, ip administered 1 hr before Tyloxapol challenge and 22, 48 hrs after Tyloxapol challenge measured after 22 hrs relative to control; format: functional; design: scale not given: the % may be the effect or the level left; conditions: route oral, in the assay text read “po administered” for “ip administered”; summary of the method: as §1
Mus musculus [6] = assay: Hypolipidemic activity in high cholesterol diet fed ICR mouse assessed as reduction of triglyceride level at 100 mg/kg/day, po after 12 hrs of last cholesterol challenge relative to control; design: scale not given: the % may be the effect or the level left
Mus musculus [7] = assay: Hypolipidemic activity in ICR mouse assessed as decrease in Tyloxapol-induced LDL-cholesterol level at 50 mg/kg, ip administered 1 hr before Tyloxapol challenge and 22, 48 hrs after Tyloxapol challenge measured after 22 hrs relative to control; format: functional; design: scale not given: the % may be the effect or the level left; conditions: route oral, in the assay text read “po administered” for “ip administered”; summary of the method: as §1
Mus musculus [8] = assay: Hypolipidemic activity in high cholesterol diet fed ICR mouse assessed as reduction of total cholesterol level at 50 mg/kg, ip after 12 hrs of last cholesterol challenge relative to control; format: functional; design: scale not given: the % may be the effect or the level left; conditions: route intraperitoneal
Summary of the method: (§2)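 Male ICR mice (24–27 g), six per group, were fed a high-cholesterol diet ad libitum for 6 days (1.0% cholesterol, 0.5% sodium cholate, 5% butter, 30% sucrose, 10% casein, 53.5% chow). Basal-diet mice served as controls. Dosing was 5 mL/kg and solutions were made fresh. Mice were fasted 12 h before sacrifice and bled periorbitally. Serum TC, HDL-C and TG were read on an analyzer, with LDL-C by Friedewald.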

Mus musculus [9] = assay: Hypolipidemic activity in high cholesterol diet fed ICR mouse assessed as reduction of total cholesterol level at 100 mg/kg/day, ip after 12 hrs of last cholesterol challenge relative to control; format: functional; design: scale not given: the % may be the effect or the level left; conditions: route intraperitoneal; summary of the method: as §2
Mus musculus [10] = assay: Hypolipidemic activity in ICR mouse assessed as decrease in Tyloxapol-induced triglyceride level at 100 mg/kg, ip administered 1 hr before Tyloxapol challenge and 22, 48 hrs after Tyloxapol challenge measured after 22 hrs relative to control; format: functional; design: scale not given: the % may be the effect or the level left; conditions: route intraperitoneal; summary of the method: as §1
Mus musculus [11] = assay: Hypolipidemic activity in high cholesterol diet fed ICR mouse assessed as reduction of HDL cholesterol level at 50 mg/kg/day, po after 12 hrs of last cholesterol challenge relative to control; design: scale not given: the % may be the effect or the level left
Mus musculus [12] = assay: Hypolipidemic activity in ICR mouse assessed as decrease in Tyloxapol-induced HDL-cholesterol level at 50 mg/kg, ip administered 1 hr before Tyloxapol challenge and 22, 48 hrs after Tyloxapol challenge measured after 22 hrs relative to control; format: functional; design: scale not given: the % may be the effect or the level left; conditions: route oral, in the assay text read “po administered” for “ip administered”; summary of the method: as §1
Mus musculus [13] = assay: Hypolipidemic activity in high cholesterol diet fed ICR mouse assessed as reduction of LDL cholesterol level at 50 mg/kg/day, po after 12 hrs of last cholesterol challenge relative to control; design: scale not given: the % may be the effect or the level left
Mus musculus [14] = assay: Hypolipidemic activity in high cholesterol diet fed ICR mouse assessed as reduction of triglyceride level at 50 mg/kg/day, po after 12 hrs of last cholesterol challenge relative to control; design: scale not given: the % may be the effect or the level left
Mus musculus [15] = assay: Hypolipidemic activity in ICR mouse assessed as decrease in Tyloxapol-induced total cholesterol level at 50 mg/kg, ip administered 1 hr before Tyloxapol challenge and 22, 48 hrs after Tyloxapol challenge measured after 22 hrs relative to control; format: functional; design: scale not given: the % may be the effect or the level left; conditions: route oral, in the assay text read “po administered” for “ip administered”; summary of the method: as §1
Mus musculus [16] = assay: Hypolipidemic activity in high cholesterol diet fed ICR mouse assessed as reduction of LDL cholesterol level at 100 mg/kg/day, po after 12 hrs of last cholesterol challenge relative to control; design: scale not given: the % may be the effect or the level left
[17] = target: T1, 3-hydroxy-3-methylglutaryl-coenzyme A reductase (Schizosaccharomyces pombe 972h-, UniProt Q10283); assay: Inhibition of Schizosaccharomyces pombe HMG-CoA reductase by spectrophotometry; conditions: read-out: IC50
T1 sequence (Q10283 whole entry): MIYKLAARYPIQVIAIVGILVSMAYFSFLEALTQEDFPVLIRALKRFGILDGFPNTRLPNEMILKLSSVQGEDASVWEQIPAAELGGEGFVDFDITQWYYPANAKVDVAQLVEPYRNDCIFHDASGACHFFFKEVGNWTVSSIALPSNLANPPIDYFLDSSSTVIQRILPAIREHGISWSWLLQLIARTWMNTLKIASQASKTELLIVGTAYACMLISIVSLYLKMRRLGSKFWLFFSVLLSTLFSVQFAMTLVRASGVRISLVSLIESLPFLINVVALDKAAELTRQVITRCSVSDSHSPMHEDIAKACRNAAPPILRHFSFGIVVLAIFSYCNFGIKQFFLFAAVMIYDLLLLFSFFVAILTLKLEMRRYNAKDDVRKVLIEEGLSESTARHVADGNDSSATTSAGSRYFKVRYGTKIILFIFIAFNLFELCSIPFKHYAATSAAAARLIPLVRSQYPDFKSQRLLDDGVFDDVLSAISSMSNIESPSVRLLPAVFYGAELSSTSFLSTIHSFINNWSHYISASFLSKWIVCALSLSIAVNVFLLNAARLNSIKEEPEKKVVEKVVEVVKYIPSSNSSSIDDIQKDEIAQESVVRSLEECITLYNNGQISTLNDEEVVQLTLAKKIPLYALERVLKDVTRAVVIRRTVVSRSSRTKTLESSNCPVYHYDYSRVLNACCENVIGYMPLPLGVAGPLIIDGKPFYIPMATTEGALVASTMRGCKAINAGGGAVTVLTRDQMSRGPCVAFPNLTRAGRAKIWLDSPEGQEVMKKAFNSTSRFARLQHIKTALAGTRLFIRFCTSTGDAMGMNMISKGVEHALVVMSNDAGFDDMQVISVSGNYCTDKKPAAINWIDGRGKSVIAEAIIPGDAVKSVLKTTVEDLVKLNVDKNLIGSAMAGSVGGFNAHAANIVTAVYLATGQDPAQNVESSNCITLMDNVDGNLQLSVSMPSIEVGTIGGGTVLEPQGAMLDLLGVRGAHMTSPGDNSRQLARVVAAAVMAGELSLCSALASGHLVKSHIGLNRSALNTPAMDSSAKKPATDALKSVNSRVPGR
Summary of the method: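 Membrane HMGR partially purified from S. pombe 972 h (YPD, 28 °C, 48 h) via centrifugation, Triton X-100 solubilization, 65 °C heat step, ammonium sulfate and calcium phosphate gel. Enzyme activated 37 °C 30 min, pre-incubated with compound (DMSO stocks 1–5 mM) 30 min at 37 °C. Assay: 200 µg enzyme, 0.13 mM HMG-CoA, 50 mM Tris-HCl pH 7.5; started with 0.13 mM NADPH; A340 decrease over 2 min; triplicate; IC50 derived.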

With `CCCc1cc(OC)c(OC)cc1O` the Activity (Mus musculus [1]) was -37.36%, the Activity (Mus musculus [2]) was -23.07% and the Activity (Mus musculus [3]) was -60.69%. It also gave an Activity (Mus musculus [4]) of -55.75%, an Activity (Mus musculus [5]) of -35.05% and an Activity (Mus musculus [6]) of -38.38%. It also gave an Activity (Mus musculus [7]) of -66.67%, an Activity (Mus musculus [8]) of -59.76% and an Activity (Mus musculus [9]) of -24.12%. The Activity (Mus musculus [10]) was -14.84%, the Activity (Mus musculus [11]) was -72.01% and the Activity (Mus musculus [12]) was -38.67%. The Activity (Mus musculus [13]) was -60.81%, the Activity (Mus musculus [14]) was -62.42% and the Activity (Mus musculus [15]) was -76.85%. It also gave an Activity (Mus musculus [16]) of -22.77% and an IC50 [17] of 73.6 µM.
